Experimental data from ChEMBL document CHEMBL3739417, “Synthesis and biological evaluation of novel 4,5-disubstituted 2H-1,2,3-triazoles as cis-constrained analogues of combretastatin A-4” (2015).

What was measured:
Format in all cases: functional
[1] = Growth inhibition of human HOP62 cells after 48 hrs by sulforhodamine B assay; settings: HOP-62, 48 h; for LC50 (concentration killing 50% of cells): read-out: LD50
Method in brief: (§1)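 NCI-60 panel screen by SRB assay (Rubinstein method). Percentage growth taken from optical density of SRB colour, read before and 48 hrs after exposure to compound or vehicle control. All analogues first screened at 10^-5 M. Analogues giving 60% growth inhibition at that level in at least eight lines then went to a five-concentration dose-response study.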

[2] = test system: SK-MEL-5; test: Growth inhibition of human SK-MEL-5 cells after 48 hrs by sulforhodamine B assay; settings: SK-MEL-5, 48 h; for CC50: read-out: LD50 (the source's name); method in brief: as §1
[3] = test system: M14; test: Growth inhibition of human M14 cells after 48 hrs by sulforhodamine B assay; settings: M14, 48 h; for CC50: read-out: LD50 (the source's name); method in brief: as §1
[4] = Growth inhibition of human UACC62 cells after 48 hrs by sulforhodamine B assay; settings: UACC-62, 48 h; for CC50: read-out: LD50 (the source's name); method in brief: as §1
[5] = test system: K562; test: Growth inhibition of human K562 cells after 48 hrs by sulforhodamine B assay; settings: K562, 48 h; for CC50: read-out: LD50 (the source's name); method in brief: as §1
[6] = Growth inhibition of human OVCAR4 cells after 48 hrs by sulforhodamine B assay; settings: OVCAR-4, 48 h; for LC50 (concentration killing 50% of cells): read-out: LD50; method in brief: as §1
[7] = test system: SK-MEL-28; test: Growth inhibition of human SK-MEL-28 cells after 48 hrs by sulforhodamine B assay; settings: SK-MEL-28, 48 h; for CC50: read-out: LD50 (the source's name); method in brief: as §1
[8] = Growth inhibition of human SF539 cells after 48 hrs by sulforhodamine B assay; settings: SF-539, 48 h; for LC50 (concentration giving 50% cell kill): read-out: LD50
Method in brief: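 NCI-60 sulforhodamine B screen. Compounds were first tested at a single dose of 10⁻⁵ M; hits, defined as ≥60% growth inhibition in at least eight lines, went on to a five-concentration dose–response. SRB optical density was read before and 48 h after exposure to compound or vehicle. Percentage growth was calculated from OD.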

[9] = Growth inhibition of human Hs 578T cells after 48 hrs by sulforhodamine B assay; settings: for CC50: read-out: LD50 (the source's name); method in brief: as §1

| Compound | GI50 [1] [µM] | LC50 (concentration killing 50% of cells) [1] [µM] | GI50 [2] [µM] | CC50 [2] [µM] | GI50 [3] [µM] | CC50 [3] [µM] | GI50 [4] [µM] | CC50 [4] [µM] | GI50 [5] [µM] | CC50 [5] [µM] | GI50 [6] [µM] | LC50 (concentration killing 50% of cells) [6] [µM] | GI50 [7] [µM] | CC50 [7] [µM] | GI50 [8] [µM] | LC50 (concentration giving 50% cell kill) [8] [µM] | GI50 [9] [µM] | CC50 [9] [µM] | TGI [8] [µM] |
| --- | --- | --- | --- | --- | --- | --- | --- | --- | --- | --- | --- | --- | --- | --- | --- | --- | --- | --- | --- |
| COc1cc(-c2n[nH]nc2-c2ccc3ccccc3n2)cc(OC)c1OC | 0.047 | > 100 | 0.013 | > 100 | 0.022 | > 100 | 0.157 | > 100 | 0.026 | > 100 | 0.077 | > 100 | > 100 | > 100 | 0.02 | > 100 | – | – | – |
| Clc1ccc(-c2n[nH]nc2-c2ccccn2)c(Cl)c1 | 5.32 | > 100 | 7.89 | > 100 | 14.3 | > 100 | 3.35 | > 100 | 5.5 | > 100 | 3.04 | > 100 | 5.39 | > 100 | – | – | 11.6 | > 100 | – |
| COc1cc(-c2n[nH]nc2-c2ccc3c(c2)OCO3)cc(OC)c1OC | 0.34 | > 100 | > 100 | > 100 | – | – | > 100 | > 100 | 0.05 | > 100 | 0.08 | > 100 | 0.24 | > 100 | 0.18 | > 100 | 0.44 | > 100 | – |
| COc1cc(-c2n[nH]nc2-c2ccc3c(c2)OCCO3)cc(OC)c1OC | 0.018 | > 100 | < 0.01 | > 100 | < 0.01 | > 100 | > 100 | > 100 | < 0.01 | > 100 | 0.034 | > 100 | > 100 | > 100 | < 0.01 | > 100 | 0.668 | > 100 | – |
| COc1ccc(-c2nn[nH]c2-c2cc(OC)c(OC)c(OC)c2)cc1 | < 0.01 | > 100 | < 0.01 | > 100 | < 0.01 | > 100 | – | – | < 0.01 | > 100 | < 0.01 | > 100 | – | – | < 0.01 | > 100 | < 0.01 | > 100 | < 0.01 |
| COc1ccc(-c2n[nH]nc2-c2cc(OC)cc(OC)c2)cc1 | 0.025 | > 100 | 0.027 | > 100 | < 0.01 | > 100 | < 0.01 | > 100 | < 0.01 | > 100 | – | – | – | – | 0.014 | > 100 | 0.041 | > 100 | – |
